GalR3 antag: GalR3 antagonists in HEK293 cells, primary screen, cell-based, fluorescence readout; Galanin receptor type 3 (Homo sapiens), O60755; HEK293 GalR3-CNG cAMP membrane potential fluorescence; galR3 body fused to GalR1 C-terminus; inhibition, % at 3 µM; 0.44% of 360,000 active; AID 651719, 2012;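 active means inhibition above the screen-wide average plus 3 SD, cut at about 13% in these data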;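 further: forskolin and galanin both at EC90 stimulate the cells; cAMP rise reported by CNG channel membrane potential dye signal; 0% = forskolin plus galanin with DMSO and 100% = forskolin alone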
NR2E3 ag-1: inhibitors of NR2E3-RetCOR corepressor binding, primary screen, NR2E3 agonist project, biochemical, TR-FRET, GST-NR2E3, biotin-RetCOR; Photoreceptor-specific nuclear receptor (Homo sapiens), Q9Y5X4; AID 2300, 2010; 0.12% of 320,000 active; 1536-well; inhibition of corepressor binding, % at 4.78 µM;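 active means percent inhibition above the cutoff of mean plus 3 SD of all tested compounds, set per screening campaign, cut at about 20% in these data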;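 further: 0% = DMSO wells and 100% = biotin wells as full block of FRET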
Target sequence (Q9Y5X4 whole entry, looked up): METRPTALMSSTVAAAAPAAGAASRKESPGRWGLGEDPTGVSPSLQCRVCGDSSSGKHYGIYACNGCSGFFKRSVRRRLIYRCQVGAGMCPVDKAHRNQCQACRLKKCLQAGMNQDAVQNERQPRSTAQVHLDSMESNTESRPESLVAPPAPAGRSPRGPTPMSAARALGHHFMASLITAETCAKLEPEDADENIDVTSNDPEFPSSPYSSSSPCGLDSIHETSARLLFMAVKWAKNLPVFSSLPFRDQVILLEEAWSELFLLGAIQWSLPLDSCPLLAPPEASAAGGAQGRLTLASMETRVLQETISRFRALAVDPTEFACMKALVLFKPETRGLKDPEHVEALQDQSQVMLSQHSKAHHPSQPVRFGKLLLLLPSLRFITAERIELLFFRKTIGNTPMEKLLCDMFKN
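system = GST-tagged NR2E3 plus biotinylated RetCOR corepressor | input = 1.35 nM GST-NR2E3 | also added = 7 nM biotin-RetCOR | schedule = 5 h incubation at 4 °C | measured by = TR-FRET with europium anti-GST and streptavidin-D2, 340 nm excitation | read-out = percent loss of FRET ratio relative to control wells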
MsrA inhibitor: bovine MsrA enzyme inhibitors, primary screen, biochemical, absorbance, HTS; inhibition, % at 15.5 µM; purified bovine MsrA, absorbance read-out; AID 651718, 2012; 0.75% of 360,000 active; in the data active means inhibition above about 4.5%;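 further: 0% = vehicle wells with enzyme and 100% = reference inhibitor wells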
NR2E3 ag-2: NR2E3 agonists in two-hybrid cells, primary screen, cell-based, luminescence, CHO-S, Gal4-NCOR/VP16-NR2E3 | inhibition of corepressor binding, % at 3.98 µM | 0.35% of 360,000 active | luciferase | Photoreceptor-specific nuclear receptor (Homo sapiens), Q9Y5X4;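 active means inhibition above the mean of all tested compounds plus 3 SD, cut at about 70% in these data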;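 further: 0% = DMSO with NR2E3 transfected cells and 100% = cells lacking NR2E3 construct; higher means lower luciferase signal from less NR2E3 corepressor binding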
MsrA act: bovine MsrA enzyme activators, primary screen, biochemical, absorbance, HTS; Methionine sulfoxide reductase A (Bos taurus); purified bovine MsrA, absorbance read-out; activation, % at 10.6 µM; 0.3% of 360,000 active; in the data active means activation above about 7.5%;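 further: 0% = vehicle and 100% = reference activator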
NadD inh: inhibitors of S. aureus NadD, primary screen, biochemical, colorimetric, uHTS; Nicotinate-nucleotide adenylyltransferase NadD (Staphylococcus aureus N315); 0.78% of 360,000 active; purified NadD enzyme, colorimetric absorbance read-out; AID 602399, 2012; inhibition, % at 20 µM; in the data active means inhibition above about 26%
NR2E3 ag conf: NR2E3 agonist confirmation in cells, cell-based, luminescence, CHO-S two-hybrid; CHO-S mammalian two-hybrid NR2E3-NCOR, luciferase luminescence; inhibition, % at 3.98 µM; shares compounds with NR2E3 ag-2; 51% of 2,300 active;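 active means average inhibition above a cutoff equal to the mean inhibition of all tested compounds plus one SD, cut at about 70% in these data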;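 further: 0% = DMSO in NR2E3 cells and 100% = DMSO in cells lacking NR2E3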
GAL4-VP16 luc: GAL4-VP16 reporter modulators, confirmation, counter-screen for NR2E3 agonist project, cell-based, luminescence, CHO-S, high throughput; AID 624379, 2012; inhibition, % at 3.98 µM; CHO-S GAL4-VP16 luciferase reporter; 29% of 2,300 active; shares compounds with NR2E3 ag-2;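 active means mean inhibition above a cutoff equal to the average over all tested compounds plus one standard deviation, cut at about 70% in these data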;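 further: luciferase from a UAS reporter driven by GAL4-VP16 transactivation; 0% = DMSO with VP16-transfected cells and 100% = DMSO with cells lacking VP16; higher means less reporter light so more repression of VP16 activity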
GalR3 conf: GalR3 antagonist hit confirmation, cell-based, fluorescence, triplicate | HEK293 GalR3 CNG cAMP biosensor, membrane potential fluorescence; galR3 fused to GalR1 carboxy tail; challenged with forskolin and galanin at EC90 | AID 652245, 2013 | inhibition, % at 3 µM | shares compounds with GalR3 antag | 59% of 1,600 active;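 active means inhibition above the primary screen's cutoff, the mean inhibition of all screened compounds plus 3 SD, cut at about 13% in these data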;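 further: 0% = forskolin plus galanin and 100% = forskolin alone with DMSO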
CNG parental: nonspecific cAMP agonists in parental HEK-CNG cells, counter-screen for GalR3 antagonist project, cell-based, fluorescence, high throughput | activation, % at 3 µM | 10% of 1,600 active | AID 652268, 2013 | HEK293-CNG parental cells, cAMP membrane potential fluorescence; normalised: DMSO wells 0%, forskolin wells 100% | shares compounds with GalR3 antag; in the data active means activation above about 1.3%
An asterisk follows results filed as active; / = not tested or not shown. In the library only some 2.5% were active in any assay of this set; here they are far more common.

SMILES	GalR3 antag	NR2E3 ag-1	MsrA inhibitor	NR2E3 ag-2	MsrA act	NadD inh	NR2E3 ag conf	GAL4-VP16 luc	GalR3 conf	CNG parental
COc1cc(NC(=O)C/C(C)=N/NC(=O)c2cccc(O)c2)c(OC)cc1Cl	2	-1	1	-103	-5	-1	/	/	/	/
COn1c(SCc2cccnc2)nc2ccccc2c1=O	/	-1	0	-27	0	4	/	/	3	1
Cc1ccccc1Cn1c(C)nc2ccccc21	60*	-2	0	62	-4	-3	93*	82*	103*	0
COc1ccccc1N(CC(=O)Nc1cc(C)on1)S(=O)(=O)c1cccc(C(F)(F)F)c1	-8	2	0	-35	0	-2	/	/	/	/
C1=C(CCNc2ncnc3c2[nH]c2ccccc23)CCCC1	84*	0	0	74*	-2	0	97*	81*	98*	1.4*
COc1ccc(OCc2cccc(C(=O)Nn3cc([N+](=O)[O-])cn3)c2)cc1	-5	-2	1	-97	-7	-6	/	/	/	/
O=C(CSc1nnc(Cn2nnc3ccccc32)o1)N(Cc1ccc(Cl)cc1)c1ccccc1	97*	5	-1	81*	-3	-14	94*	81*	102*	0
CC(C)(C)c1ccc(CC(=O)N2CCC2(C)C(=O)Nc2cnc3ccccc3c2)cc1 (stereo unspecified)	-8	/	-1	67	-2	1	66	48	/	/
O=S(=O)(c1ccccc1)N1CCC(O)(CSc2ccc(Cl)cc2)CC1	93*	1	1	78*	-7	-10	95*	79*	108*	-1
Cc1ccc(C(=O)NNC(=S)NC(=O)c2ccc(Cl)cc2Cl)cc1	-3	2	0	54	4	15	48	29	/	/
NS(=O)(=O)c1ccc(N=Nc2ccc(O)c3ncccc23)cc1	4	-1	1	7	-10	7	/	/	/	/
O=C(Nc1ccccc1Cc1ccccc1)c1ccccc1NS(=O)(=O)c1ccc(Cl)s1	96*	2	0	98*	-6	22	98*	86*	104*	0
COc1ccc(CNC(=O)c2cccc3c(-c4cccnc4)coc23)cc1OC	89*	/	-1	97*	-1	5	96*	89*	106*	0
CCC1CCCCN1C(=O)c1cc(COc2ccc3ncccc3c2)on1 (stereo unspecified)	71*	-4	-2	83*	-1	4	96*	87*	112*	0
COc1ccc(CNS(=O)(=O)c2ccc(-c3cc(C)no3)cc2)cc1	-11	5	0	51	-1	0	31	34	/	/
Clc1ccc(OCCN2CCN(c3ncnc4sccc34)CC2)cc1	93*	-2	0	89*	-2	-7	98*	93*	107*	0
COc1ccc(NC(=O)CSc2nc3sc(C)cc3c(=O)n2C)c(OC)c1	-6	-3	1	62	8	0	46	37	/	/
CCC(NC(=O)Nc1nnc(C(F)(F)F)s1)(C(F)(F)F)C(F)(F)F	58*	5	0	104*	7	-4	97*	90*	84*	0
Cc1c(C(C)C)c(=O)n(-c2ccc(S(=O)(=O)NCc3ccccc3)cc2)n1C	91*	1	0	81*	-9	-2	94*	81*	102*	0
CCCOC(=O)C1=C(C)NC2=C(C(=O)CC(C)(C)C2)C1c1cccnc1 (stereo unspecified)	-5	1	0	2	-4	-1	/	/	/	/
O=c1[nH]ncc(NCCc2ccccc2)c1Cl	0	-2	2	-4	-1	1	/	/	/	/
O=C(C(=O)c1cc(Br)ccc1O)c1cc(Br)ccc1O	87*	/	1	99*	-5	-6	100*	92*	44*	1
Cc1ccccc1OCCSc1nnc(-c2ccncc2)n1C	-7	1	1	-19	5	-4	/	/	/	/
C=CCNC(=O)N1CCC(CO)(Cc2ccc(Cl)cc2)CC1	-5	-3	-1	2	-2	6	/	/	/	/
Nc1ncnc2c(C3OC(CO)C(O)C3O)scc12 (stereo unspecified)	61*	/	1	100*	-5	1	97*	96*	47*	0
SMILES	GalR3 antag	NR2E3 ag-1	MsrA inhibitor	NR2E3 ag-2	MsrA act	NadD inh	NR2E3 ag conf	GAL4-VP16 luc	GalR3 conf	CNG parental
Cc1cc(C(=O)COC(=O)c2cccnc2Cl)c(C)n1CC1CCCO1 (stereo unspecified)	-3	9	0	60	0	-4	47	10	/	/
CCCc1cc(=O)n2nc(N3CCC(C(=O)N4CCN(c5ccc(OC)cc5)CC4)CC3)sc2n1	14*	0	0	69	-4	-3	75*	55	104*	0
CN1C(=O)CS(=O)c2ccc(C(=O)NCCC3=CCCCC3)cc21 (stereo unspecified)	1	0	0	48	-2	-4	3	12	/	/
Cc1sc2ncn(CC(=O)NCCCC(=O)Nc3ccc(C(C)C)cc3)c(=O)c2c1C	-7	1	0	-23	-1	0	/	/	/	/
CCOC(=O)c1cnc(SCC(=O)Nc2cc(OC)ccc2OC)nc1N	-8	2	0	69	-11	-3	45	67	/	/
Cc1c(C(C)C)c(=O)n(-c2ccc(S(=O)(=O)NC3CCCCC3)cc2)n1C	41*	2	0	72*	-3	1	87*	68	51*	0
COc1ccc(NC(=O)C2Cc3c(-c4ccc5c(c4)OCO5)ccnc3O2)cc1OC (stereo unspecified)	66*	/	-1	84*	-6	1	91*	73*	74*	0

Source: PubChem BioAssay (several laboratories)
